PMI act satM6P: increases human PMI activity with near-saturating mannose 6-phosphate. AID 1216. P34949. coupled PMI enzyme assay, resazurin fluorescence, 20 min; active compounds read high; 1 = untreated enzyme, 0 = substrate-free blank. hit rate 0.34% among 190,000. activation factor at 20 µM;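 active = activation factor of 2 or more at 20 µM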
Target sequence (P34949 whole entry, looked up): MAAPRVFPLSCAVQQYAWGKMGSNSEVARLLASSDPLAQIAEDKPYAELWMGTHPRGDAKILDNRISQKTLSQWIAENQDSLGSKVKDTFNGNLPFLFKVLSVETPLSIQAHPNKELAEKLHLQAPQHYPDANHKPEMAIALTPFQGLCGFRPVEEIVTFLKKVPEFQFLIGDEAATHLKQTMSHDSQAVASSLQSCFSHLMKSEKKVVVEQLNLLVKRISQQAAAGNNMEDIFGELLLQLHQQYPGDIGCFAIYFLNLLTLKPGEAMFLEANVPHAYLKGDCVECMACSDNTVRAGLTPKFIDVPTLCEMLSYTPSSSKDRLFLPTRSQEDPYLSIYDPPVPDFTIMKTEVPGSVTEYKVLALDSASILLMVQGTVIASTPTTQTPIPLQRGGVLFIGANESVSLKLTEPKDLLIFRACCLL
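Test system: human phosphomannose isomerase with PGI, G6PDH, diaphorase coupling enzymes / Doses: 20 µM compound, 1% DMSO / Times: enzyme reaction with compound 20 min at room temperature / Measured by: Diaphorase-driven resazurin-to-resorufin fluorescence, excitation 544, emission 590 nm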
HMGR II inh: E. faecalis class II HMG-CoA reductase inhibition; purified E. faecalis HMGR, NADPH absorbance 340 nm kinetic; inhibition, % at 10 µM; hit rate 0.41% among 190,000;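 active = inhibition above a set limit, the median over all tested compounds plus 3 SD, cut at about 9.5% in these data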;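 also: enzyme runs in reverse so mevalonate oxidation gives rising NADPH absorbance; 0% = complete reaction with DMSO and 100% = background rate lacking mevalonate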
Calpain2 inh: blocks pig calpain II enzyme activity; AID 1236; hit rate 0.37% among 220,000; inhibition, % at 16 µM; purified calpain II, fluorogenic peptide substrate, 30 min;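 active = inhibition above about 50%, limit read from the data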
Rad51 HR inh: Rad51 (human) homologous recombination inhibition. Q06609. hRad51 DNA strand exchange, fluorescence dequenching. AID 1385. inhibition, % at 10 µM. hit rate 0.085% among 200,000;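 active = inhibition above 40% at the single screening dose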;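 also: 0% = DMSO control wells and 100% = blanks with heterologous ssDNA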
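Material: Human Rad51 nucleoprotein filaments preassembled on unlabelled ssDNA | Also added: Labelled 47-mer dsDNA for strand exchange | Dosing: Single dose, 10 µM final compound | Schedule: 30-min compound preincubation and 15-min exchange, both room temperature | Technique: Fluorescence dequenching at 485/520 nm | Measure: Percent inhibition relative to plate controls and blanks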
PMI act: phosphomannose isomerase (human) activation. purified human PMI, coupled resazurin fluorescence, 20 min; active compounds read high; 1 = vehicle control, 0 substrate-free wells. activation factor at 20 µM. hit rate 0.005% among 190,000;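 active = activation factor of 2 or more at 20 µM, relative to plate controls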
Starred values were filed as active, the others as inactive. Compounds with a hit are over-represented: about 1.1% of the library has one in this group of screens.

Results for COc1ccc(NC(=O)CCSCCc2ccccn2)cc1OC ?
PMI act satM6P: 0.8; HMGR II inh: -1.4; Calpain2 inh: -8.2; Rad51 HR inh: -6.8; PMI act: 1

Results for Cc1cc2sc3ccccc3c(=O)c2c(C)c1O ?
PMI act satM6P: 1.2; HMGR II inh: -1.3; Calpain2 inh: -37.4; Rad51 HR inh: 16.1; PMI act: 1.4

What do the screens show for `Nc1nnc(Sc2ccc(Cl)cc2[N+](=O)[O-])s1`?
PMI act satM6P: 0.9; HMGR II inh: -0.1; Calpain2 inh: 15.3; Rad51 HR inh: 2.6; PMI act: 0.9

Results for CCOC(=O)N1CCN(C(=O)CSc2ccc(-c3cccc(OC)c3)nn2)CC1 ?
PMI act satM6P: 1.1; HMGR II inh: -3.1; Calpain2 inh: -25.9; Rad51 HR inh: 2.1; PMI act: 1.1

How did Cn1c(NCc2ccco2)nc2c1c(=O)n(Cc1ccc(Cl)cc1)c(=O)n2C do in these assays?
PMI act satM6P: 1; HMGR II inh: -7.2; Calpain2 inh: 46.5; Rad51 HR inh: -16.5; PMI act: 0.9

Results for S=c1[nH]nc(CSCCOc2ccc(Cl)cc2Cl)o1 ?
Calpain2 inh: 24.8; Rad51 HR inh: -9.4

Results for O=C(NNC(=O)c1ccc2ncccc2c1)c1ccc(Cl)cc1 ?
PMI act satM6P: 1; HMGR II inh: 1.2; Calpain2 inh: 8.4; Rad51 HR inh: 2.6; PMI act: 1.1

What do the screens show for `Cc1cc(SCn2nnc3ccccc3c2=O)nc2ccccc12`?
PMI act satM6P: 0.9; HMGR II inh: 115.2*; Calpain2 inh: 26.1; Rad51 HR inh: -2.1; PMI act: 0.8

How did Cc1ccc(N/N=C(\C#N)C(N)=S)cc1C do in these assays?
PMI act satM6P: 2.1*; HMGR II inh: -9.4; Calpain2 inh: -6.6; Rad51 HR inh: 12.8; PMI act: 1.3

Results for Cc1[nH]c2ccc(F)cc2c1CCN(Cc1cccnc1)C(=S)Nc1ccccc1 ?
PMI act satM6P: 0.9; HMGR II inh: 2.0; Calpain2 inh: 21.9; Rad51 HR inh: -9.4; PMI act: 1

What do the screens show for `Cn1c(CO)cnc1SCc1ccc(F)cc1`?
PMI act satM6P: 0.8; HMGR II inh: 14.6*; Calpain2 inh: 8.7; Rad51 HR inh: 1.5; PMI act: 0.8

Results for Cc1ccc(-c2csc(NC(=S)NC(=O)c3ccco3)n2)cc1 ?
PMI act satM6P: 1.1; HMGR II inh: 2.9; Calpain2 inh: 57.4*; Rad51 HR inh: -29.6; PMI act: 1.1

Results for Cc1cc(C)c2c(N)c(C(=O)c3ccccc3)sc2n1 ?
Calpain2 inh: -124.1; Rad51 HR inh: 7.7

How did O=c1c2c(nc3cc(-c4ccc(Cl)cc4)[nH]n13)CCS2 do in these assays?
PMI act satM6P: 1; HMGR II inh: 1.0; Calpain2 inh: -110.0; Rad51 HR inh: -7.7; PMI act: 0.9

How did CCc1nc(N)nc(N)c1-c1ccc(Cl)cc1 do in these assays?
PMI act satM6P: 1; HMGR II inh: 15.4*; Calpain2 inh: 0.2; Rad51 HR inh: -5.0; PMI act: 1

What do the screens show for `Cc1ccc(NC(=O)c2ccc3nc[nH]c3c2)c(O)c1`?
PMI act satM6P: 0.8; HMGR II inh: 16.1*; Calpain2 inh: -14.7; Rad51 HR inh: -8.5; PMI act: 1

What do the screens show for `Cc1ccc(C(=O)NNC(=O)c2ccc3ncccc3c2)cc1`?
PMI act satM6P: 1.1; HMGR II inh: -3.6; Calpain2 inh: 51.8*; Rad51 HR inh: -5.8; PMI act: 1.1

Results for CCCCCN1CN(S(=O)(=O)c2cccs2)c2nc3ccccc3nc21 ?
Calpain2 inh: -14.2; Rad51 HR inh: -0.7

How did Cc1noc(C)c1COC(=O)C(c1ccccc1)c1ccccc1 do in these assays?
PMI act satM6P: 0.9; HMGR II inh: -8.4; Calpain2 inh: 57.9*; Rad51 HR inh: 1.5; PMI act: 1.1

What do the screens show for `COc1ccc2c(COC(=O)CCS(=O)(=O)c3ccccc3)cc(=O)oc2c1`?
PMI act satM6P: 1; HMGR II inh: -7.0; Calpain2 inh: -347.9; Rad51 HR inh: -10.3; PMI act: 1

How did COc1ccc(N=CC2=C(Nc3ccc(OC)cc3)c3c(C)nn(-c4ccccn4)c3CC2)cc1 do in these assays?
Rad51 HR inh: -3.6

How did C/C(=N\NC(=O)c1cccc(N/N=C(\C)c2ccncc2)c1)c1ccncc1 do in these assays?
PMI act satM6P: 2.5*; HMGR II inh: -10.6; Calpain2 inh: 41.9; Rad51 HR inh: 11.6; PMI act: 1.7

Source: PubChem BioAssay (several laboratories)
